Results on ten compounds are retold here after ChEMBL document CHEMBL3098054, “The synthesis of novel taxoids for oral administration” (Bioorg Med Chem, 2014).

Structures are written as SMILES.

Data set [1] is described as follows: Efflux ratio of apparent permeability from basolateral to apical side over apical to basolateral side in human Caco2 cells at 10 uM after 90 mins by LC-MS/MS analysis. In kind it is ADME, cell-based, Caco-2. Conditions: Caco-2. Summed up:
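Caco-2 cells cultured 21 days on 24-well inserts, TEER >250 Ω·cm². Monolayers pre-incubated in HBSS pH 7.4 at 37 °C. Compound added to the donor side at 10 µM, 37 °C, 5% CO₂, 90 min, in the A-to-B and B-to-A directions. Donor and receiver levels measured by LC-MS/MS. Papp calculated from receiver amount, membrane area 0.7 cm², time and initial donor concentration. Efflux ratio = B–A/A–B.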

Data set [2] can be described thus: Apparent permeability from basolateral to apical side in human Caco2 cells at 10 uM after 90 mins by LC-MS/MS analysis. Format: ADME, cell-based, Caco-2. Conditions: Caco-2.
The test system of a further data set is HeLa. The experiment in a line: Cytotoxicity against human HeLa cells at 1 uM after 72 hrs by MTT assay. The following applies: read-out: GI. Format: functional. The procedure, abridged:
(§1)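 Cells plated at 2000–5000/well, attached overnight at 37 °C. DMSO stocks (100 mM) serially diluted in medium to a final 1 µM, tested in duplicate wells. Exposure 72 h at 37 °C, 5% CO₂. MTT (5 mg/mL, 10 µL) added for 4 h. Lysis in 10% SDS / 5% isopropanol / 0.012 N HCl, then OD read at 580–680 nm.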

Data set [3] concerns MCF7. The experiment in a line: Cytotoxicity against human MCF7 cells after 72 hrs by MTT assay. In kind it is functional, cell-based. Conditions: MCF7, 72 h. Summed up:
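MCF-7 cells exposed to compound for 72 h and read by MTT. At least six replicate wells per assay, run on three separate occasions. IC₅₀ given as mean with standard deviation.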

Data set [4] in a line: Apparent permeability from apical to basolateral side in human Caco2 cells at 10 uM after 90 mins by LC-MS/MS analysis. In kind it is ADME, cell-based, Caco-2. Conditions: Caco-2.
The subject of a further data set is A-375. The experiment in a line: Cytotoxicity against human A375 cells at 1 uM after 72 hrs by MTT assay. Conditions: A-375, 72 h, read-out: GI. In kind it is functional. Summed up: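 Cells plated at 2000–5000/well, attached overnight at 37 °C. DMSO stocks (100 mM) serially diluted in medium to a final 1 µM, tested in duplicate wells. MTT (5 mg/mL, 10 µL) added for 4 h. Lysis in 10% SDS / 5% isopropanol / 0.012 N HCl, then OD read at 580–680 nm.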

The subject of another data set is A2780. The experiment in a line: Cytotoxicity against human A2780 cells at 1 uM after 72 hrs by MTT assay. Format: functional. Conditions: A2780, 72 h, read-out: GI. The procedure, abridged: as §1
A further data set has as its system HL-60. The experiment in a line: Cytotoxicity against human HL60 cells at 1 uM after 72 hrs by MTT assay. Format: functional. The following applies: HL-60, 72 h, read-out: GI. The procedure, abridged:
as §1

Data set [5] deals with MCF7. The experiment in a line: Cytotoxicity against human MCF7 cells at 1 uM after 72 hrs by MTT assay. Conditions: MCF7, 72 h, read-out: GI. Format: functional. Summed up: as §1
The next data set relates to DU-145. The experiment in a line: Cytotoxicity against human DU145 cells at 1 uM after 72 hrs by MTT assay. The following applies: DU-145, 72 h, read-out: GI. In kind it is functional. Summed up: as §1
The next data set relates to NCI-H460. The experiment in a line: Cytotoxicity against human NCI-H460 cells at 1 uM after 72 hrs by MTT assay. Format: functional. The following applies: NCI-H460, 72 h, read-out: GI. Summed up:
as §1

The next data set has as its system HT-29. The experiment in a line: Cytotoxicity against human HT-29 cells at 1 uM after 72 hrs by MTT assay. Conditions: HT-29, 72 h, read-out: GI. Format: functional. The procedure, abridged: as §1

Turning to `CO[C@H]1C(=O)[C@]2(C)CC[C@H]3OC[C@@]3(OC(C)=O)[C@H]2[C@H](OC(=O)c2ccccc2)[C@]2(O)C[C@H](OC(=O)[C@H](O)[C@H](CC(C)C)NC(=O)OC(C)(C)C)C(C)=C1C2(C)C`, the efflux ratio at 1.5 h, 10 µM in [1] was 5.12. In addition, the Papp B→A at 1.5 h, 10 µM in data set [2] was 38.6 ×10⁻⁶ cm/s. The inhibition of growth at 1 µM in the data set with HeLa was 99.3%. In the data set with MCF7 [3], inhibition was half-maximal at 3.06 nM (IC50). In addition, the Papp A→B at 1.5 h, 10 µM in data set [4] is 7.17 ×10⁻⁶ cm/s.

For the compound `CO[C@H]1C[C@H]2OC[C@@]2(OC(C)=O)[C@H]2[C@H](OC(=O)c3ccccc3)[C@]3(O)C[C@H](OC(=O)[C@H](O)[C@H](CC(C)C)NC(=O)OC(C)(C)C)C(C)=C([C@@H](OC(=O)N(C)C)C(=O)[C@]12C)C3(C)C`, the Papp B→A at 1.5 h, 10 µM in data set [2] worked out at 32.6 ×10⁻⁶ cm/s. In addition, the inhibition of growth at 1 µM in the data set with HeLa turned out to be 101%; in the data set with A-375, 89%. This compound returned an IC50 with MCF7 [3] of 1.7 nM. In addition, the Papp A→B at 1.5 h, 10 µM in [4] was found to be 8.17 ×10⁻⁶ cm/s.

With `COC(=O)O[C@H]1C(=O)[C@]2(C)[C@@H](OC)C[C@H]3OC[C@@]3(OC(C)=O)[C@H]2[C@H](OC(=O)c2ccccc2)[C@]2(O)C[C@H](OC(=O)[C@H](O)[C@@H](NC(=O)OC(C)(C)C)c3ccccc3)C(C)=C1C2(C)C`, the inhibition of growth at 1 µM in the data set with A2780 came out at 94.1%; in the data set with HL-60, 97.4%; in the data set on MCF7 [5], 95.3%; in the data set on DU-145, 83.3%; in the data set with HeLa it was 99.5%; in the data set on A-375, 103%. The inhibition of growth at 1 µM is 80.4% in the data set with NCI-H460 and 87.3% with HT-29. Moreover, in [1], the efflux ratio at 1.5 h, 10 µM worked out at 4.22. In addition, the Papp B→A at 1.5 h, 10 µM in data set [2] is 29.2 ×10⁻⁶ cm/s. In the data set with MCF7 [3], this compound yielded an IC50 of 1.4 nM. For the same compound, the apical-to-basolateral permeability (Papp A→B) at 1.5 h, 10 µM in [4] was 6.91 ×10⁻⁶ cm/s.

Turning to `COC(=O)O[C@H]1C[C@H]2OC[C@@]2(OC(C)=O)[C@H]2[C@H](OC(=O)c3ccccc3)[C@]3(O)C[C@H](OC(=O)[C@H](O)[C@@H](NC(=O)OC(C)(C)C)c4ccccc4)C(C)=C([C@@H](OC)C(=O)[C@]12C)C3(C)C`, the inhibition of growth at 1 µM is 96.4% with A2780; 97% in the data set on HL-60; 103% with MCF7 [5]; 88.5% in the data set on DU-145; 102% in the data set with HeLa; 97.4% in the data set with A-375. For the same compound, the inhibition of growth at 1 µM with NCI-H460 is 89.5%; in the data set with HT-29, 89.7%. In addition, in [1], the efflux ratio at 1.5 h, 10 µM is 5.23. The Papp B→A at 1.5 h, 10 µM in [2] amounted to 38.8 ×10⁻⁶ cm/s. The same compound returned an IC50 with MCF7 [3] of 4.97 nM. Moreover, the Papp A→B at 1.5 h, 10 µM in [4] was 6.97 ×10⁻⁶ cm/s.

In the case of `CO[C@H]1C(=O)[C@]2(C)[C@@H](OC)C[C@H]3OC[C@@]3(OC(C)=O)[C@H]2[C@H](OC(=O)c2ccccc2)[C@]23OC(=O)O[C@H]2[C@H](OC(=O)[C@H](O)[C@@H](NC(=O)OC(C)(C)C)c2ccccc2)C(C)=C1C3(C)C`, the inhibition of growth at 1 µM worked out at 94.7% in the data set with A2780; 95.9% in the data set with HL-60; 93.5% in the data set with MCF7 [5]; 84.7% in the data set on DU-145; 98.2% with HeLa; 89.8% in the data set on A-375. Further, the inhibition of growth at 1 µM was 82.2% in the data set with NCI-H460 and 89% with HT-29. Moreover, the efflux ratio at 1.5 h, 10 µM in data set [1] was 6.42. Also, in [2], the Papp B→A at 1.5 h, 10 µM is 18.2 ×10⁻⁶ cm/s. In addition, half-maximal inhibition in the data set on MCF7 [3] (IC50) was put at 2.1 nM. Further, the Papp A→B at 1.5 h, 10 µM in data set [4] is 2.83 ×10⁻⁶ cm/s.

`CO[C@H]1C(=O)[C@]2(C)CC[C@H]3OC[C@@]3(OC(C)=O)[C@H]2[C@H](OC(=O)c2ccccc2)[C@]23OC(=O)O[C@H]2[C@H](OC(=O)[C@H](O)[C@@H](NC(=O)OC(C)(C)C)c2ccccc2)C(C)=C1C3(C)C`: the inhibition of growth at 1 µM is 96% in the data set on A2780; 97.7% in the data set with HL-60; 86.3% with MCF7 [5]; 89.1% with DU-145; 99.9% in the data set on HeLa; 94.4% in the data set on A-375. Further, the results for the inhibition of growth at 1 µM in the data set with NCI-H460 and with HT-29 were 84.7% and 87.3%, respectively. In [1], the efflux ratio at 1.5 h, 10 µM came out at 9.56. Further, in [2], the Papp B→A at 1.5 h, 10 µM is 25.3 ×10⁻⁶ cm/s. In the data set with MCF7 [3], this compound came in with an IC50 of 4.49 nM. Further, the Papp A→B at 1.5 h, 10 µM in data set [4] was determined as 2.64 ×10⁻⁶ cm/s.

On to `CO[C@H]1C(=O)[C@@]2(C)[C@H]([C@H](OC(=O)c3ccccc3)[C@]34OC(=O)O[C@H]3[C@H](OC(=O)[C@H](O)[C@@H](NC(=O)OC(C)(C)C)c3ccccc3)C(C)=C1C4(C)C)[C@]1(OC(C)=O)CO[C@@H]1C[C@@H]2O`, for which the inhibition of growth at 1 µM came out at 95% in the data set on A2780; 97.5% in the data set with HL-60; 87.1% with MCF7 [5]; 86.8% in the data set with DU-145; 100% in the data set on HeLa; 92.5% with A-375. Besides, the figures for the inhibition of growth at 1 µM in the data set on NCI-H460 and with HT-29 were 82.7% and 86.6%, respectively. For the same compound, the efflux ratio at 1.5 h, 10 µM in [1] came to 51. In data set [2], the apparent permeability from basolateral to apical (Papp B→A) at 1.5 h, 10 µM worked out at 44.7 ×10⁻⁶ cm/s. In addition, the Papp A→B at 1.5 h, 10 µM in data set [4] was 0.88 ×10⁻⁶ cm/s.

On to `CO[C@H]1C(=O)[C@]2(C)[C@@H](OC(=O)N(C)C)C[C@H]3OC[C@@]3(OC(C)=O)[C@H]2[C@H](OC(=O)c2ccccc2)[C@]23OC(=O)O[C@H]2[C@H](OC(=O)[C@H](O)[C@H](CC(C)C)NC(=O)OC(C)(C)C)C(C)=C1C3(C)C`, for which the efflux ratio at 1.5 h, 10 µM in [1] turned out to be 2.39. The Papp B→A at 1.5 h, 10 µM in data set [2] came out at 5.74 ×10⁻⁶ cm/s. In the data set with MCF7 [3], this compound came in with an IC50 of 21.2 nM. The Papp A→B at 1.5 h, 10 µM in [4] was determined as 2.4 ×10⁻⁶ cm/s.

Regarding `COC(=O)O[C@H]1C[C@H]2OC[C@@]2(OC(C)=O)[C@H]2[C@H](OC(=O)c3ccccc3)[C@]34OC(=O)O[C@H]3[C@H](OC(=O)[C@H](O)[C@H](CC(C)C)NC(=O)OC(C)(C)C)C(C)=C([C@@H](OC)C(=O)[C@]12C)C4(C)C`, the efflux ratio at 1.5 h, 10 µM in [1] turned out to be 7.81. In [2], the apparent permeability from basolateral to apical (Papp B→A) at 1.5 h, 10 µM turned out to be 7.16 ×10⁻⁶ cm/s. The compound also came in with a concentration for half-maximal inhibition (IC50) in the data set on MCF7 [3] of 2.94 nM. Also, in data set [4], the apparent permeability from apical to basolateral (Papp A→B) at 1.5 h, 10 µM was found to be 0.92 ×10⁻⁶ cm/s.

`CC(=O)O[C@H]1C(=O)[C@@]2(C)[C@H]([C@H](OC(=O)c3ccccc3)[C@]34OC(=O)O[C@H]3[C@H](OC(=O)[C@H](O)[C@H](CC(C)C)NC(=O)OC(C)(C)C)C(C)=C1C4(C)C)[C@]1(OC(C)=O)CO[C@@H]1C[C@@H]2O` [ORTATAXEL]: the inhibition of growth at 1 µM with A2780 worked out at 96.4%; in the data set with HL-60, 96.5%; with MCF7 [5], 88.7%; in the data set on DU-145, 90.6%; in the data set with HeLa, 99.5%; with A-375, 96.7%. In addition, the inhibition of growth at 1 µM in the data set with NCI-H460 was determined as 85.5%; in the data set with HT-29, 87.7%. Further, the efflux ratio at 1.5 h, 10 µM in data set [1] was 6.84. Besides, the apparent permeability from basolateral to apical (Papp B→A) at 1.5 h, 10 µM in data set [2] is 19.2 ×10⁻⁶ cm/s. Also, the Papp A→B at 1.5 h, 10 µM in [4] is 2.8 ×10⁻⁶ cm/s.
